Data set [1] has as its system Staphylococcus aureus. In words: Antimicrobial activity against methicillin-susceptible Staphylococcus aureus 25923 infected in BALB/cAnNCr mouse assessed as decrease in bacterial density in lungs at 1 to 25 mg/kg, sc administered as 1 to 5 times/day after 24 hrs […] relative to control. The conditions noted are these: dose mg/kg 1-5; route subcutaneous. It is filed as functional. The gist of the method:
(§1)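 Neutropenic mice given oral S. aureus inoculum (10^7 CFU/ml in 3% mucin). s.c. dosing of 1–25 mg/kg, once to five times daily, began 6 h post-infection and ran 24 h, five mice per group, with sham-treated controls. Lung homogenates were plated on blood and Columbia agar at 35°C up to 48 h. Log10 CFU/ml at 24 h was compared with untreated controls.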

Data set [2] can be described thus: fT>MIC required for 50% inhibition of community acquired Staphylococcus aureus 146 infection in neutropenic BALB/cAnNCr mouse. It is filed as functional.
A short description of data set [3]: fT>MIC required for 50% inhibition of methicillin-susceptible Staphylococcus aureus 25923 infection in neutropenic BALB/cAnNCr mouse. Format: functional.
Data set [4] is described as follows: fT>MIC required for 80% inhibition of hospital acquired methicillin-resistant Staphylococcus aureus 56 infection in neutropenic BALB/cAnNCr mouse. It is filed as functional. In short, it runs like this: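 Same neutropenic murine pneumonia model, with 24-h lung log10 CFU change (5 mice per group; 1–25 mg/kg s.c., 1–5 times daily). […] ED50, ED80 and stasis exposures were taken from a sigmoid Emax fit for each isolate.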

Data set [5] concerns Staphylococcus aureus. In words: Antimicrobial activity against Staphylococcus aureus infected in BALB/cAnNCr mouse assessed as decrease in bacterial density in lungs relative to control at 1 to 25 mg/kg, sc administered as 1 to 5 times/day after 24 hrs […]. Format: functional. To be noted: dose mg/kg 1-5; route subcutaneous. In short, it runs like this:
as §1

Data set [6] is described as follows: fAUC/MIC in neutropenic BALB/cAnNCr mouse plasma infected with Staphylococcus aureus at 1 to 25 mg/kg, sc administered 1 to 5 times/day after 24 hrs by HPLC. Format: functional. The conditions noted are these: route subcutaneous. In short, it runs like this:
(§2)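 Exposure indices used free plasma drug, correcting with 19% mouse protein binding supplied by the sponsor. The regimens were s.c. 1–25 mg/kg given 1–5 times daily for 24 h to neutropenic mice with S. aureus pneumonia. MICs were determined in triplicate by CLSI broth microdilution. PK came from the single-dose HPLC study.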

Data set [7] is described as follows: fT>MIC in neutropenic BALB/cAnNCr mouse plasma infected with Staphylococcus aureus at 1 to 25 mg/kg, sc administered 1 to 5 times/day after 24 hrs HPLC. The conditions noted are these: route subcutaneous. It is filed as functional. The gist of the method: as §2
Data set [8] is described as follows: Elimination clearance in neutropenic BALB/cAnNCr mouse infected with Staphylococcus aureus at 25 mg/kg, sc administered as single dose after 6 hrs of infection. It is filed as ADME, organism-based. More on the design: dose 25 mg/kg, route subcutaneous. To be noted: in vivo. In short, it runs like this:
(§3)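 Neutropenic female mice (cyclophosphamide i.p. 250 mg/kg day −4, 100 mg/kg day −1) with HA-MRSA 56 pneumonia (oral inoculum, 10^7 CFU/ml in 3% mucin). Single s.c. dose in sterile water. Plasma by intracardiac puncture at 0.25–4 h, six mice per time point, stabilized with citric acid. Assayed by validated HPLC (LOQ 0.01 µg/ml). Parameters from one-compartment analysis.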

Data set [9] in a line: Elimination clearance in neutropenic BALB/cAnNCr mouse infected with Staphylococcus aureus at 10 mg/kg, sc administered as single dose after 6 hrs of infection. Format: ADME, organism-based. More on the design: dose 10 mg/kg, route subcutaneous. The conditions noted are these: in vivo. The gist of the method:
as §3

Data set [10] in a line: Elimination half life in neutropenic BALB/cAnNCr mouse infected with Staphylococcus aureus at 2.5 mg/kg, sc administered as single dose after 6 hrs of infection. To be noted: in vivo. More on the design: dose 2.5 mg/kg, route subcutaneous. It is filed as ADME, organism-based. The gist of the method:
(§4)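 Female BALB/cAnNCr mice (7-9 weeks, 15-22 g) made neutropenic with cyclophosphamide, 250 mg/kg i.p. on day -4 and 100 mg/kg i.p. on day -1. Infected by oral aspiration of HA-MRSA 56 (10^7 CFU/ml in 3% mucin/saline). Single s.c. dose in sterile water given 6 h post-challenge. Plasma (EDTA, citric acid-stabilized) taken at 0.25-4 h, six mice per time point. Assayed by validated HPLC (LOQ 0.01 µg/ml); one-compartment analysis.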

Data set [11] concerns Mus musculus. Briefly: Volume of distribution in neutropenic BALB/cAnNCr mouse infected with Staphylococcus aureus at 10 mg/kg, sc administered as single dose after 6 hrs of infection. It is filed as ADME, organism-based. More on the design: dose 10 mg/kg, route subcutaneous. To be noted: in vivo. The gist of the method:
as §3

In data set [12] the test system is Mus musculus. Briefly: Volume of distribution in neutropenic BALB/cAnNCr mouse infected with Staphylococcus aureus at 2.5 mg/kg, sc administered as single dose after 6 hrs of infection. Format: ADME, organism-based. Also noted: dose 2.5 mg/kg, route subcutaneous. To be noted: in vivo. In short, it runs like this: as §4
Data set [13] concerns Mus musculus. Briefly: Volume of distribution in neutropenic BALB/cAnNCr mouse infected with Staphylococcus aureus at 1 mg/kg, sc administered as single dose after 6 hrs of infection. To be noted: in vivo. Format: ADME, organism-based. More on the design: dose 1 mg/kg, route subcutaneous. The gist of the method: as §3
Data set [14] in a line: AUC (0 to infinity) in neutropenic BALB/cAnNCr mouse infected with Staphylococcus aureus at 25 mg/kg, sc administered as single dose after 6 hrs of infection. It is filed as ADME, organism-based. Also noted: time infinity, dose 25 mg/kg, route subcutaneous. The conditions noted are these: plasma. In short, it runs like this: as §3
Data set [15] can be described thus: AUC (0 to infinity) in neutropenic BALB/cAnNCr mouse infected with Staphylococcus aureus at 1 mg/kg, sc administered as single dose after 6 hrs of infection. It is filed as ADME, organism-based. More on the design: time infinity, dose 1 mg/kg, route subcutaneous. The conditions noted are these: plasma. The gist of the method: as §3
Data set [16] deals with Staphylococcus aureus. Briefly: Antimicrobial activity against hospital acquired methicillin-resistant Staphylococcus aureus 152 by broth microdilution method. Format: functional. In short, it runs like this:
(§5)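 Broth microdilution run in triplicate following CLSI guidelines. Isolates were stored at –80°C in double-strength skim milk and subcultured twice on Trypticase soy agar with 5% sheep blood before testing.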

Data set [17] concerns Staphylococcus aureus. Briefly: Antimicrobial activity against hospital acquired methicillin-resistant Staphylococcus aureus 149 by broth microdilution method. It is filed as functional. In short, it runs like this: as §5
In general terms: Dilution methods test growth across graded concentrations, often in twofold steps.

Data set [18] has as its system Staphylococcus aureus. In words: Antimicrobial activity against community acquired methicillin-resistant Staphylococcus aureus 147 by broth microdilution method. Format: functional. In short, it runs like this: as §5
Data set [19] concerns Staphylococcus aureus. Briefly: Antimicrobial activity against community acquired methicillin-resistant Staphylococcus aureus 144 by broth microdilution method. Format: functional. The gist of the method: as §5
Data set [20] relates to Staphylococcus aureus. Briefly: Antimicrobial activity against methicillin-susceptible Staphylococcus aureus ATCC 25923 by broth microdilution method. Format: functional. The gist of the method: as §5
In data set [21] the test system is Staphylococcus aureus. Briefly: Antimicrobial activity against hospital acquired methicillin-resistant Staphylococcus aureus 152 infected in BALB/cAnNCr mouse assessed as decrease in bacterial density in lungs at 1 to 25 mg/kg, sc administered as 1 to 5 times/day after 24 hrs […] relative to control. The conditions noted are these: route subcutaneous. Format: functional. The gist of the method:
(§6)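 Female BALB/cAnNCr mice (7–9 weeks) were made neutropenic with cyclophosphamide i.p. at 250 mg/kg on day −4 and 100 mg/kg on day −1. Under isoflurane, mice received an oral inoculum in 3% mucin/saline, with nostrils blocked until aspiration. Drug (1–25 mg/kg s.c., once to five times daily, water vehicle) or sham started 6 h post-inoculation. Lungs were harvested at 24 h, homogenized and plated on blood and Columbia agar at 35°C. Mean log10 CFU/ml was compared with the 0-h untreated baseline; 5 mice per group.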

In data set [22] the test system is Staphylococcus aureus. Briefly: Antimicrobial activity against community acquired methicillin-resistant Staphylococcus aureus 144 infected in BALB/cAnNCr mouse assessed as decrease in bacterial density in lungs at 1 to 25 mg/kg, sc administered as 1 to 5 times/day after 24 hrs […] relative to control. It is filed as functional. To be noted: route subcutaneous. In short, it runs like this:
as §6

Data set [23] in a line: fT>MIC required for 50% inhibition of Staphylococcus aureus infection in neutropenic BALB/cAnNCr mouse. Format: functional.
Data set [24] is described as follows: fCmax/MIC required for 50% inhibition of Staphylococcus aureus infection in neutropenic BALB/cAnNCr mouse. Format: functional.

The structures appear in SMILES notation. In brackets after ≈: the same amount, converted by molar mass.

These results are taken from ChEMBL document CHEMBL1275429, “Pharmacodynamic characterization of ceftobiprole in experimental pneumonia caused by phenotypically diverse Staphylococcus aureus strains” (Antimicrob Agents Chemother, 2008).

A word on the CL/F: it is the apparent clearance, not corrected for the fraction that reaches the circulation. What is called half-life is the time needed for the level to fall by half in the phase considered. By AUC(0-inf) is commonly meant total exposure, with the tail of the curve extrapolated. As usually defined, the MIC is the least concentration at which growth counts as inhibited. A high value points to a need for much substance.

As for `Nc1nc(/C(=N/O)C(=O)N[C@@H]2C(=O)N3C(C(=O)O)=C(/C=C4\CCN([C@@H]5CCNC5)C4=O)CS[C@H]23)ns1` [CEFTOBIPROLE], the log10cfu in [1] was 4.2; in [5] it was 2.5; in data set [21] it was 3.8; in [22] it was 2.9. Also, the “fT>MIC” value came out at 5.5% in data set [2]; 8.1% in data set [3]; 15.5% in data set [4]; 3% in data set [7]; 12% in data set [23]. In data set [6], the fAUC/MIC is 2. The CL/F in data set [8] is 11.8 mL/min/kg; in data set [9] it was 10.5 mL/min/kg. This compound showed a half-life in [10] of 27 min. Further, the Vd in data set [11] worked out at 0.38 L/kg; in data set [12], 0.63 L/kg; in data set [13], 0.19 L/kg. In addition, the results for the AUC(0-inf) in [14] and in data set [15] were 35200 ng·h/mL and 1840 ng·h/mL, respectively. The MIC in data set [16] amounted to 0.5 µg/mL (≈ 0.935 µM); in data set [17] it was 1 µg/mL (≈ 1.87 µM); in data set [18] it was 1 µg/mL (≈ 1.87 µM); in [19], 1 µg/mL (≈ 1.87 µM); in data set [20], 0.25 µg/mL (≈ 0.468 µM). In [24], the fCmax/MIC is on record as 2.
